Data reported in ChEMBL document CHEMBL1817654, “Synthesis and protective effects of aralkyl alcoholic 2-acetamido-2-deoxy-β-D-pyranosides on hypoglycemia and serum limitation induced apoptosis in PC12 cell” (2011).
Activity calls are given as the source filed them. The calls are words filed in the database; no cut-off is given here.

Key:
PC-12 [1] = test: Neuroprotective activity in rat differentiated PC12 cells assessed protection against hypoglycemia and serum limitation-induced decrease in cell viability at 40 uM after 24 hrs by MTT assay; type: functional
Procedure, shortened: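 NGF-differentiated PC12 cells (50 ng/ml every other day, 6 days) pretreated with 8, 40 or 200 µM for 24 h. Insult: 24 h in glucose-free DMEM with 1% horse serum and 1% FBS, compound kept. MTT added to 0.5 mg/ml for 4 h at 37 °C, formazan dissolved in 20% SDS, absorbance read at 570 nm. Viability given as % of unstressed control. Three independent experiments, each in triplicate.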

PC-12 [2] = test: Neuroprotective activity in rat differentiated PC12 cells assessed protection against hypoglycemia and serum limitation-induced early stage of apoptosis at 40 uM after 24 hrs using annexin V/propidium iodide double staining by flow cytometry; type: functional
Procedure, shortened: (§1)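 Differentiated PC12 cells pretreated 24 h, then 24 h of glucose-free DMEM with 1% horse and 1% fetal serum. Harvested cells resuspended at 1 × 10⁶/ml in binding buffer (10 mM HEPES, 140 mM NaCl, 2.5 mM CaCl₂). FITC-annexin V and PI added, 15 min in the dark at room temperature, analysed by flow cytometry within 1 h. Three independent experiments in triplicate.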

PC-12 [3] = test: Neuroprotective activity in rat differentiated PC12 cells assessed protection against hypoglycemia and serum limitation-induced apoptosis at 40 uM after 24 hrs by Hoechst 33342 staining analysis; type: functional
Procedure, shortened: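 PC12 cells kept in high-glucose DMEM with 10% horse serum and 5% FBS, differentiated with NGF (50 ng/ml) every other day for 6 days. Pretreated 24 h, then glucose-free DMEM with 1% horse and 1% fetal serum for 24 h with compound kept. Cells fixed in 4% paraformaldehyde, stained with Hoechst 33342 (5 µg/ml, 37 °C, 10 min). Condensed or fragmented nuclei counted under UV fluorescence as a fraction of total cells. Three independent experiments in triplicate.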

PC-12 [4] = test: Neuroprotective activity in rat differentiated PC12 cells assessed reduction of hypoglycemia and serum limitation-induced caspase 3 activity at 40 uM after 24 hrs by colorimetric assay relative to control; type: functional
Procedure, shortened: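 Treatment: NGF-differentiated PC12 cells preincubated 24 h, then 24 h of hypoglycemia and serum limitation. Lysates spun at 12,000 g for 10 min, protein measured by Bradford. Lysate incubated with reaction buffer and Ac-DEVD-pNA (10 µl of a 2 mM stock) for 4 h at 37 °C. pNA release read at 405 nm, expressed as % of control.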

PC-12 [5] = test: Neuroprotective activity in rat differentiated PC12 cells assessed protection against hypoglycemia and serum limitation-induced late stage of apoptosis at 40 uM after 24 hrs using annexin V/propidium iodide double staining by flow cytometry; type: functional, cell-based; procedure, shortened: as §1
PC-12 [6] = test: Neuroprotective activity in rat differentiated PC12 cells assessed reversal of hypoglycemia and serum limitation-induced mitochondrial membrane potential at 40 uM after 24 hrs using Rhodamine dye by confocal microscopic analysis; type: functional
Procedure, shortened: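 Differentiated PC12 cells given 24 h pretreatment, then 24 h in glucose-free DMEM with 1% horse serum and 1% FBS. Rhodamine 123 added to 2 µM final for 30 min at 37 °C. Cells fixed in 4% paraformaldehyde and imaged by confocal microscopy (ex 488, em 530 nm, ×400). Fluorescence intensity given as % of control. Three independent experiments in triplicate.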

Compound | Activity (PC-12 [1]) | Activity (PC-12 [2]) [%] | Activity (PC-12 [3]) [%] | fold change (FC) (PC-12 [4]) | Activity (PC-12 [5]) | Activity (PC-12 [6]) [%]
CC(=O)N[C@H]1[C@H](OCCc2ccc(O)cc2)O[C@H](CO)[C@@H](O)[C@@H]1O | 65.36% |  |  |  |  | 
CC(=O)N[C@H]1[C@H](OCc2cccc(O)c2)O[C@H](CO)[C@@H](O)[C@@H]1O | Active |  |  |  |  | 
COc1ccc(CCCO[C@@H]2O[C@H](CO)[C@@H](O)[C@H](O)[C@H]2NC(C)=O)cc1 | 80.41% | 15.51 | 7.12 | 1.69 | inactive | 79.05
COc1cc(CO[C@@H]2O[C@H](CO)[C@@H](O)[C@H](O)[C@H]2NC(C)=O)cc(OC)c1 | Active |  |  |  |  | 
CC(=O)N[C@H]1[C@H](OCc2ccc(O)cc2)O[C@H](CO)[C@@H](O)[C@@H]1O | 60.65% |  |  |  |  | 
COc1ccc(CCO[C@@H]2O[C@H](CO)[C@@H](O)[C@H](O)[C@H]2NC(C)=O)cc1 | 86.62% | 11.21 | 5.9 | 1.55 | inactive | 82.86
OC[C@H]1O[C@@H](OCCc2ccc(O)cc2)[C@H](O)[C@@H](O)[C@@H]1O [SALIDROSIDE] | 65.62% | 17.56 | 8.31 | 1.97 | inactive | 71.43
COc1cc(CCCO[C@@H]2O[C@H](CO)[C@@H](O)[C@H](O)[C@H]2NC(C)=O)ccc1O | 62.38% |  |  |  |  | 
CC(=O)N[C@H]1[C@H](OCCCc2ccc(O)cc2)O[C@H](CO)[C@@H](O)[C@@H]1O | Active |  |  |  |  | 
CC(=O)N[C@H]1[C@H](OCc2ccccc2)O[C@H](CO)[C@@H](O)[C@@H]1O | inactive |  |  |  |  | 
CC(=O)N[C@H]1[C@H](OCCc2ccccc2)O[C@H](CO)[C@@H](O)[C@@H]1O | inactive |  |  |  |  | 
COc1cc(CO[C@@H]2O[C@H](CO)[C@@H](O)[C@H](O)[C@H]2NC(C)=O)ccc1O | 65.9% |  |  |  |  | 
